{"source": "the RNAGym collection of RNA variant scans (doi:10.1126/science.aae0568)", "parents": {"B1": {"name": "tRNA (parent)", "chain": "GUUCCGUUGGCGUAAUGGUAACGCGUCUCCCUCCUAAGGAGAAGACUGCGGGUUCGAGUCCCGUACGGAACG"}}, "note": "Variants at the floor of the assay were thinned out.", "data": [{"variants_of": "B1", "experiment": "yeast fitness relative to wild type (ratio to wild type); higher = fitter; tRNA-Arg(CCU), competitive growth, 37 C, YPD", "how_it_was_run": "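Changes in genotype frequencies gave Darwinian fitness relative to wild type. Frequencies were read by 100-nucleotide paired-end sequencing of gene amplicons before and after pooled Saccharomyces cerevisiae strains, carrying tRNA-Arg(CCU) gene variants at the native locus, were competed in YPD at 37°C for 24 hours in six replicates. A genotype was kept only with ≥ 100 starting reads, and estimates < 0.5 were set to 0.5.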", "values": [{"variant": "GUUCCGUUGGCGAAAUGGUAACGCGUCUCCCUCCUAUGGAGAAGACUGCGGGUUCGAGUCCCGUACGAAACG", "note": "[U13A A37U G68A]", "yeast fitness": 0.637}, {"variant": "GUUCCGUUGGCGAAAUGGUAACGCGUCUCCCUCCUACGGAGAUGACUGCCGGUUCGGGUCCCGUACGGAACG", "note": "[U13A A37C A43U G50C A57G]", "yeast fitness": "≤ 0.5"}, {"variant": "GUUCCGUUGGCGAAAUGGUAACGCGUCUCCCUCCUUAGGAGAAGUCUGCGGCUUCGUGUCCCGUACGGAACG", "note": "[U13A A36U A45U G52C A57U]", "yeast fitness": "≤ 0.5"}, {"variant": "GUUCCGUUGGCGAAAUGGUAGCGCGUCUCCCUCCUAAGGAGAAGACUGCGGGUUCGAGUCCCAUACGGAACG", "note": "[U13A A21G G63A]", "yeast fitness": 0.652}, {"variant": "GUUCCGUUGGCGAAAUGGUAUCGCGUCUCCCUCCUAAGGAGAAGACUGCGGGUUCGACUCCCGUACGCAACG", "note": "[U13A A21U G58C G68C]", "yeast fitness": 0.857}, {"variant": "GUUCCGUUGGCGAAAUGGUAACGCGUCUCCCUCCUAUGGACAAGACUGCGGGUUCGAGCCCCGUACGGAACG", "note": "[U13A A37U G41C U59C]", "yeast fitness": "≤ 0.5"}, {"variant": "GUUCCGUUGGCGAAAUGGUAAUGCGUCUCCCUCCUAAGGAGAAGACUGCGGGUUCGUGUCCCGUACGGAACG", "note": "[U13A C22U A57U]", "yeast fitness": "≤ 0.5"}, {"variant": "GUUCCGUUGGCGAAAUGGUAAGGGGUCUCCCUCCUUAGGCGAAGGCUGCGGGUUCGAGUCCCGUAAGGAACG", "note": "[U13A C22G C24G A36U A40C A45G C66A]", "yeast fitness": "≤ 0.5"}, {"variant": "GUUCCGUUGGCGAAAUGGUAUGGCGUCUCCAUCCUAAGGAGAAGACUGCGGGUUCGAGUCCCGUACGGAACG", "note": "[U13A A21U C22G C31A]", "yeast fitness": 0.701}, {"variant": "GUUCCGUUGGCGAAAUGGUAACGCGUCUCCCUCCUAAGGAGAAGACUGCGGGUUCGGGUCCCGUACGGAACG", "note": "[U13A A57G]", "yeast fitness": 0.792}, {"variant": "GUUCCGUUGGCGAAAUGGUAAGGCGUCUCCGUCCUAAGGAGAAGACUGCGGGUUCGAGUCACGUACAGAACG", "note": "[U13A C22G C31G C61A G67A]", "yeast fitness": "≤ 0.5"}, {"variant": "GUUCCGUUGGCGAAAUGGUACCGCGUCUCCCUCCUAAGGAGAAGACUGCGGGUGCGAGUCCCGUAUGGAACG", "note": "[U13A A21C U54G C66U]", "yeast fitness": "≤ 0.5"}, {"variant": "GUUCCGUUGGCGAAAUGGUAACGAGUCUCCCUCCUAAGGAGAAGACUGCGAGUUCGAGUCACGUACGGUACG", "note": "[U13A C24A G51A C61A A69U]", "yeast fitness": "≤ 0.5"}, {"variant": "GUUCCGUUGGCGAAAUGGUAACGCGUCUCCCUCCUAAGGAGAUGACUGCGGGUUCGAGUCCCGUACGGAACG", "note": "[U13A A43U]", "yeast fitness": 0.855}, {"variant": "GUUCCGUUGGCGAAAUGGUAACGUGUCUCCCUCCUAAGGAGAAGACUGCGGGUUCGAGUCCCGUACGGAACG", "note": "[U13A C24U]", "yeast fitness": 0.795}, {"variant": "GUUCCGUUGGCGAAAUGGUAACGAGUCUCCCUCCUAAGGAGAAGACUGCGGGUUCGAGUCCCGUACGGAACG", "note": "[U13A C24A]", "yeast fitness": 0.624}, {"variant": "GUUCCGUUGGCGAAAUGGUAACGCGUCUCCCUCCUAAGGAGAAGACUGCGGGUUCGGGUCCCGUACGGCACG", "note": "[U13A A57G A69C]", "yeast fitness": 0.503}, {"variant": "GUUCCGUUGGCGAAAUGGUAACGAGUCUCCCUCCUAAGGAGAAGACUGCGGGUUCGAGUUCCGUACGGAACG", "note": "[U13A C24A C60U]", "yeast fitness": "≤ 0.5"}, {"variant": "GUUCCGUUGGCGAAAUGGUAACGCGUCUCCCUCCUAAGGCGAAGACUGCGGGUUCGAGUCCCGUACGGAUCG", "note": "[U13A A40C A70U]", "yeast fitness": "≤ 0.5"}, {"variant": "GUUCCGUUGGCGAAAUGGUAAAGCGUUUCCCUCCUAAGGAGUAGACUGCGGGUUCGAGUCCCGUACGGAACG", "note": "[U13A C22A C27U A42U]", "yeast fitness": "≤ 0.5"}, {"variant": "GUUCCGUUGGCGAAAUGGUAAUGCGUCUCCCUCCAAAGGAGAAGACUGCGGGUUCGAGUUACGUACGGAACG", "note": "[U13A C22U U35A C60U C61A]", "yeast fitness": "≤ 0.5"}, {"variant": "GUUCCGUUGGCGAAAUGGUAGCGCGUCUCCCUCCUAAGGAGAAGACUGCGGGUUCGAGUGCCGUAGGGAACG", "note": "[U13A A21G C60G C66G]", "yeast fitness": 0.756}, {"variant": "GUUCCGUUGGCGAAAUGGUAACGCGUCUCCCUCCUAAGGAGAAGCCUGCGGGUUCGAGUACCGUACGGAACG", "note": "[U13A A45C C60A]", "yeast fitness": "≤ 0.5"}, {"variant": "GUUCCGUUGGCGAAAUGGUAACGCGUCUCCCUCCUAAGGAGAAGACUGCGGGUUCGAGUCCCGUUCGGCACG", "note": "[U13A A65U A69C]", "yeast fitness": "≤ 0.5"}, {"variant": "GUUCCGUUGGCGAAAUGGUAACGCGUCUCCCUCCUACGGAAAAGACAGCGGGUUCGAGCCCCGUACGGAACG", "note": "[U13A A37C G41A U47A U59C]", "yeast fitness": "≤ 0.5"}, {"variant": "GUUCCGUUGGCGAAAUGGUAAUGCGUCUCCCUCCUAAGGAGAAGAUUGCGGGUUCGAGUCCCGUACGGAACG", "note": "[U13A C22U C46U]", "yeast fitness": 1.06}, {"variant": "GUUCCGUUGGCGAAAUGGUAAGGAGUCUCCCUCCUAAGCAGACCACCGCGGGUUCGAGUCUCGUACGGAACG", "note": "[U13A C22G C24A G39C A43C G44C U47C C61U]", "yeast fitness": "≤ 0.5"}, {"variant": "GUUCCGUUGGCGAAAUGGUAACGCGUCUCCCUCCUAUGGAGAAGACUGCGGGUUCGAGUCCCGUACCGAACG", "note": "[U13A A37U G67C]", "yeast fitness": 0.645}, {"variant": "GUUCCGUUGGCGAAAUGGUAAGGCGUCUCCGUCCUAAGGAGAAGACUGCGGGUUCGAGUCCCGUACGGAACG", "note": "[U13A C22G C31G]", "yeast fitness": 0.547}, {"variant": "GUUCCGUUGGCGAAAUGGUAAGGCGUCUCCCCCCUAAGGAGCAGACUCCGGGUUGGAGUCCCGUACGGAACG", "note": "[U13A C22G U32C A42C G48C C55G]", "yeast fitness": "≤ 0.5"}, {"variant": "GUUCCGUUGGCGAAAUGGUAAGGGGUCUCCCUCCUUAGGCGAAGACUGCGGGUUCGAGUCCCGUACGGAACG", "note": "[U13A C22G C24G A36U A40C]", "yeast fitness": 0.58}, {"variant": "GUUCCGUUGGCGAAAUGGUAACGCGUCUCCCUCCUAAGGGGAAGACUGCGGGUUCGUGUCCCGUACGAAACG", "note": "[U13A A40G A57U G68A]", "yeast fitness": 0.524}, {"variant": "GUUCCGUUGGCGAAAUGGUAACGGAUCUCCCUCCUAAGCCGAAGACUGCGCGUUCGAGUCCCGUACGGAACG", "note": "[U13A C24G G25A G39C A40C G51C]", "yeast fitness": 0.745}, {"variant": "GUUCCGUUGGCGAAAUGGUAACGCGUCUCCCUCCUAAGGAGAAGACUGCGGGUUCGAGUCCCGUACGGAUCG", "note": "[U13A A70U]", "yeast fitness": 1.04}, {"variant": "GUUCCGUUGGCGAAAUGGUAACGCGUCUCCCUCCUAAGGAGAAGACUGCGGGUUCGAGUCCCGUACGGAGCG", "note": "[U13A A70G]", "yeast fitness": 0.937}, {"variant": "GUUCCGUUGGCGAAAUGGUAACGCGUCUCCCUCCUAAGGAGAAGACUGCGGGUUCGAGUCCCGUACGGACCG", "note": "[U13A A70C]", "yeast fitness": 1.03}, {"variant": "GUUCCGUUGGCGAAAUGGUAACGCGUCUCCCUCCUAAGGAGCAGACUGCGGGUUCGAGUCCCGUACGCAACG", "note": "[U13A A42C G68C]", "yeast fitness": 0.529}, {"variant": "GUUCCGUUGGCGAAAUGGUAACGCGUCUCCCUCCUAAGGAGAAGACUGCGGGUUCGAGUCCCGUACGGGACG", "note": "[U13A A69G]", "yeast fitness": 1.07}]}]}
